Reference: ChEMBL document CHEMBL1667831, “Synthesis and biological evaluation of 2-aminoimidazole/carbamate hybrid anti-biofilm and anti-microbial agents” (Bioorg Med Chem Lett, 2011)

Legend:
Staphylococcus aureus [1] = assay: Antibiofilm activity against methicillin-resistant Staphylococcus aureus assessed as biofilm dispersal; format: functional, organism-based
Procedure, shortened: (§1)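 Dispersal of pre-formed biofilms, tested in dose-response. The value reported is EC50.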

[2] = Cytotoxicity against sheep RBC assessed hemolysis; format: cell-based, Ovis aries, Erythrocyte; conditions: sheep red blood cells, read-out: HD50 (the source's name)
Procedure, shortened: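 Red blood cell hemolysis assay using defibrinated sheep blood. HD50 is the concentration at which 50% hemolysis is observed.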

Pseudomonas aeruginosa [3] = assay: Antibacterial activity against Pseudomonas aeruginosa PA14; format: functional
Pseudomonas aeruginosa [4] = assay: Antibiofilm activity against Pseudomonas aeruginosa PA14; format: functional, organism-based
Procedure, shortened: (§2)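 Crystal violet reporter assay of biofilm formation, run as a dose-response. IC50 is the concentration inhibiting 50% of biofilm formation. Highest concentration tested 200 µM.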

Acinetobacter baumannii [5] = assay: Antibacterial activity against Acinetobacter baumannii ATCC 19606; format: functional; conditions: ATCC 19606 = CIP 70.34 = JCM 6841
Procedure, shortened: (§3)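 MIC, the minimum inhibitory concentration, measured against planktonic bacteria.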

Acinetobacter baumannii [6] = assay: Antibiofilm activity against Acinetobacter baumannii ATCC 19606; format: functional, organism-based; conditions: ATCC 19606 = CIP 70.34 = JCM 6841; procedure, shortened: as §2
Acinetobacter baumannii [7] = assay: Antibacterial activity against multi-drug resistant Acinetobacter baumannii ATCC BAA-1605; format: functional; procedure, shortened: as §3
Acinetobacter baumannii [8] = assay: Antibiofilm activity against Acinetobacter baumannii ATCC 19606 assessed as biofilm dispersal; format: functional, organism-based; conditions: ATCC 19606 = CIP 70.34 = JCM 6841
Procedure, shortened: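 Dispersal of pre-formed A. baumannii biofilms, run as a dose-response. EC50 values are reported for dispersal.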

Staphylococcus aureus [9] = assay: Antibacterial activity against Staphylococcus aureus ATCC 29213; format: functional; procedure, shortened: as §3
Staphylococcus aureus [10] = assay: Antibiofilm activity against Staphylococcus aureus ATCC 29213 assessed as biofilm dispersal; format: functional, organism-based; procedure, shortened: as §1
Staphylococcus aureus [11] = assay: Antibacterial activity against methicillin-resistant Staphylococcus aureus; format: functional; procedure, shortened: as §3
Staphylococcus aureus [12] = assay: Antibiofilm activity against methicillin-resistant Staphylococcus aureus; format: functional, organism-based
Procedure, shortened: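 Biofilm inhibition dose-response study. Biofilm formation is quantified with a crystal violet reporter assay. IC50 is the concentration that inhibits 50% of biofilm formation.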

CC(C)[C@@H]1CC[C@@H](C)C[C@H]1OC(=O)N(CCCCCCc1cn(CCCCCCCc2c[nH]c(N)n2)nn1)CCc1ccccn1.Cl
EC50 (Staphylococcus aureus [1]): 38.1 µM | HC50 [2]: 42.7 µM | MIC (Pseudomonas aeruginosa [3]): > 128 µg/mL | IC50 (Pseudomonas aeruginosa [4]): > 200 µM | MIC (Acinetobacter baumannii [5]): > 128 µg/mL | IC50 (Acinetobacter baumannii [6]): 16.7 µM | MIC (Acinetobacter baumannii [7]): > 128 µg/mL | EC50 (Acinetobacter baumannii [8]): 20.6 µM | MIC (Staphylococcus aureus [9]): 4 µg/mL | EC50 (Staphylococcus aureus [10]): 32.5 µM | MIC (Staphylococcus aureus [11]): 4 µg/mL

CC(C)[C@@H]1CC[C@@H](C)C[C@H]1OC(=O)N(CCCCCCc1cn(CCCCCc2c[nH]c(N)n2)nn1)CCc1ccccn1.Cl
EC50 (Staphylococcus aureus [1]): > 200 µM | HC50 [2]: 93.8 µM | MIC (Pseudomonas aeruginosa [3]): > 128 µg/mL | IC50 (Pseudomonas aeruginosa [4]): > 200 µM | MIC (Acinetobacter baumannii [5]): 16 µg/mL | IC50 (Acinetobacter baumannii [6]): 19.2 µM | MIC (Acinetobacter baumannii [7]): 16 µg/mL | EC50 (Acinetobacter baumannii [8]): 37.5 µM | MIC (Staphylococcus aureus [9]): 4 µg/mL | EC50 (Staphylococcus aureus [10]): > 200 µM | MIC (Staphylococcus aureus [11]): 8 µg/mL

CC(=O)NCCCCCCc1cn(CCCCCc2c[nH]c(N)n2)nn1.Cl
HC50 [2]: > 800 µM | MIC (Pseudomonas aeruginosa [3]): > 128 µg/mL | IC50 (Pseudomonas aeruginosa [4]): > 200 µM | MIC (Acinetobacter baumannii [5]): > 128 µg/mL | IC50 (Acinetobacter baumannii [6]): > 200 µM | MIC (Acinetobacter baumannii [7]): > 128 µg/mL | MIC (Staphylococcus aureus [9]): > 128 µg/mL | MIC (Staphylococcus aureus [11]): > 128 µg/mL | IC50 (Staphylococcus aureus [12]): > 200 µM

CC(C)[C@@H]1CC[C@@H](C)C[C@H]1OC(=O)NCCCn1cc(CCCCCc2c[nH]c(N)n2)nn1.Cl
HC50 [2]: 318 µM | MIC (Pseudomonas aeruginosa [3]): 64 µg/mL | IC50 (Pseudomonas aeruginosa [4]): 40.3 µM | MIC (Acinetobacter baumannii [5]): 64 µg/mL | MIC (Acinetobacter baumannii [7]): 64 µg/mL | MIC (Staphylococcus aureus [9]): 16 µg/mL | MIC (Staphylococcus aureus [11]): 16 µg/mL | IC50 (Staphylococcus aureus [12]): 20.5 µM

CC(C)[C@@H]1CC[C@@H](C)C[C@H]1OC(=O)NCCn1cc(CCCCCc2c[nH]c(N)n2)nn1.Cl
HC50 [2]: 474 µM | MIC (Pseudomonas aeruginosa [3]): > 128 µg/mL | IC50 (Pseudomonas aeruginosa [4]): 58.7 µM | MIC (Acinetobacter baumannii [5]): 64 µg/mL | IC50 (Acinetobacter baumannii [6]): 94.9 µM | MIC (Acinetobacter baumannii [7]): 128 µg/mL | MIC (Staphylococcus aureus [9]): 16 µg/mL | MIC (Staphylococcus aureus [11]): 64 µg/mL | IC50 (Staphylococcus aureus [12]): 29.9 µM

CC(C)[C@@H]1CC[C@@H](C)C[C@H]1OC(=O)NCCCCCc1c[nH]c(N)n1.Cl
HC50 [2]: 464 µM | MIC (Pseudomonas aeruginosa [3]): 32 µg/mL | IC50 (Pseudomonas aeruginosa [4]): 18 µM | MIC (Acinetobacter baumannii [5]): 32 µg/mL | IC50 (Acinetobacter baumannii [6]): 19.2 µM | MIC (Acinetobacter baumannii [7]): 32 µg/mL | MIC (Staphylococcus aureus [9]): 32 µg/mL | MIC (Staphylococcus aureus [11]): 32 µg/mL

CC(C)[C@@H]1CC[C@@H](C)C[C@H]1OC(=O)N(CCCCCCc1cn(CCCCCCc2c[nH]c(N)n2)nn1)CCc1ccccn1.Cl
HC50 [2]: 46 µM | MIC (Pseudomonas aeruginosa [3]): > 128 µg/mL | IC50 (Pseudomonas aeruginosa [4]): > 200 µM | MIC (Acinetobacter baumannii [5]): 32 µg/mL | IC50 (Acinetobacter baumannii [6]): 18.4 µM | MIC (Acinetobacter baumannii [7]): > 128 µg/mL | MIC (Staphylococcus aureus [9]): 4 µg/mL | MIC (Staphylococcus aureus [11]): 4 µg/mL

CC(C)[C@@H]1CC[C@@H](C)C[C@H]1OC(=O)NCCCCCCCc1c[nH]c(N)n1.Cl
EC50 (Staphylococcus aureus [1]): 53.5 µM | HC50 [2]: 474 µM | MIC (Pseudomonas aeruginosa [3]): 64 µg/mL | MIC (Acinetobacter baumannii [5]): 8 µg/mL | IC50 (Acinetobacter baumannii [6]): 16.7 µM | MIC (Acinetobacter baumannii [7]): 8 µg/mL | EC50 (Acinetobacter baumannii [8]): 68.3 µM | MIC (Staphylococcus aureus [9]): 8 µg/mL | EC50 (Staphylococcus aureus [10]): 38.8 µM | MIC (Staphylococcus aureus [11]): 8 µg/mL

CC(C)[C@@H]1CC[C@@H](C)C[C@H]1OC(=O)NCCCCCCc1c[nH]c(N)n1.Cl
HC50 [2]: 229 µM | MIC (Pseudomonas aeruginosa [3]): 64 µg/mL | IC50 (Pseudomonas aeruginosa [4]): 18 µM | MIC (Acinetobacter baumannii [5]): 16 µg/mL | MIC (Acinetobacter baumannii [7]): 16 µg/mL | MIC (Staphylococcus aureus [9]): 8 µg/mL | MIC (Staphylococcus aureus [11]): 8 µg/mL
